Laboratory results from ChEMBL document CHEMBL1141015, “Discovery of diacylphloroglucinols as a new class of GPR40 (FFAR1) agonists” (Bioorg Med Chem Lett, 2008).
Activity calls are given as the source filed them. The rule behind the calls is not given here.

Legend:
[1] = target: T1, Free fatty acid receptor 1 (Homo sapiens, UniProt O14842); test: Activation at GPR40 expressed in HEK293 cells at 100 uM by calcium mobilization-based FLIPR assay; format: functional, cell-based
[2] = target: T1, Free fatty acid receptor 1; test: Agonist activity at human GPR40 expressed in CHOK1 cells assessed as effect on calcium flux at 10 uM by fluorescence assay; format: functional, cell-based; settings: CHO-K1
Method in brief: (§1)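 CHO K1 cells stably transfected with hGPR40 (vector pCDN), seeded 10,000 cells/well on poly-D-lysine plates, 48 h culture; loaded 1 h with 2.5 µM Fluo-4AM in 10 mM Hepes, 2.5 mM probenecid, HBSS pH 7.5, washed thrice, 37 °C; Ca²⁺ flux read on FlexStation as fold over control; mock-transfected CHO K1 cells run in parallel for specificity.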

[3] = target: T1, Free fatty acid receptor 1; test: Agonist activity at human GPR40 expressed in CHOK1 cells assessed as fold increase in calcium flux at 10 uM by fluorescence assay relative to control; format: functional, cell-based; settings: CHO-K1; method in brief: as §1
[4] = target: T1, Free fatty acid receptor 1; test: Activity at human GPR40 expressed in CHOK1 cells assessed as inhibition of linoleic acid-induced calcium flux by fluorescence assay; format: functional, cell-based; settings: CHO-K1
[5] = target: T1, Free fatty acid receptor 1; test: Agonist activity at GPR40; format: functional
[6] = target: T1, Free fatty acid receptor 1; test: Agonist activity at GPR40 expressed in CHO cells by FLIPR assay; format: functional, cell-based
Method in brief: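 CHO-K1 cells stably transfected with hGPR40 (pCDN vector), seeded and grown 48 h, loaded 1 h with Fluo-4AM in 10 mM Hepes/Ca²⁺/2.5 mM probenecid HBSS pH 7.5, washed thrice, held at 37 °C. FlexStation calcium flux read as fold over control. EC50 from dose–response curves; efficacy as % of maximal linoleic acid response. Mock-transfected CHO-K1 run in parallel.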

[7] = target: T1, Free fatty acid receptor 1; test: Agonist activity at GPR40 at 100 uM; format: functional
[8] = target: T1, Free fatty acid receptor 1; test: Agonist activity at human GPR40 expressed in CHOK1 cells by fluorescence assay; format: functional, cell-based, CHO-K1; method in brief: as §1
[9] = target: T1, Free fatty acid receptor 1; test: Agonist activity at human GPR40 expressed in CHOK1 cells assessed as maximal response at 10 uM by fluorescence assay relative to linoleic acid; format: functional, cell-based; settings: CHO-K1; method in brief: as §1
HIT-T15 = test: Induction of insulin secretion in Syrian golden hamster HIT-T15 cells at 10 uM; format: functional, cell-based; settings: Mesocricetus auratus
Method in brief: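 HIT-T15 hamster pancreatic cells treated with 10 µM compound; insulin secretion measured, with linoleic acid as reference.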

[10] = target: Free fatty acid receptor 1 (Mus musculus, UniProt Q76JU9); test: Agonist activity at mouse GPR40 expressed in HEK293 cells; format: functional, cell-based
Chain of Free fatty acid receptor 1 (Mus musculus, UniProt Q76JU9) (Q76JU9 whole entry): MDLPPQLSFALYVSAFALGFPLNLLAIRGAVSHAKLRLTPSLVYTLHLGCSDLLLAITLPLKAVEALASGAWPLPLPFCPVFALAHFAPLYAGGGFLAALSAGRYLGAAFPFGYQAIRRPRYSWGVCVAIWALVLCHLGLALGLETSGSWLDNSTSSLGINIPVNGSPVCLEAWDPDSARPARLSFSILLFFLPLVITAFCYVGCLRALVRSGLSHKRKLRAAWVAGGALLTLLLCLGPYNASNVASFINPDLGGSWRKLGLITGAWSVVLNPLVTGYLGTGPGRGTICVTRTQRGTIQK

T1 sequence (O14842 whole entry): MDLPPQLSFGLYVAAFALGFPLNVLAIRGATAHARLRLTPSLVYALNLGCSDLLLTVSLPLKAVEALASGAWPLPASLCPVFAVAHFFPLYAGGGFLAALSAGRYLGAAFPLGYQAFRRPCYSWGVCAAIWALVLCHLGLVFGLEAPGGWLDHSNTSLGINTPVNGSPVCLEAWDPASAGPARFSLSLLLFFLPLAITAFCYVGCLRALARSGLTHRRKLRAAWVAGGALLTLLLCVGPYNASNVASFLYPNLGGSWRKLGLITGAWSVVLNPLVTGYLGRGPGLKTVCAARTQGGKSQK

Activity [2] | fold change (FC) [3] | Activity [4] | Compound | further results
– | – | – | O=C(O)CCc1ccc2oc(Nc3cccc(Cl)c3Cl)nc2c1 | Activity [1]: 111%
inactive | 1 | inactive | CC(C)CC(=O)c1c(O)cc(O)c(C(=O)CCCC(=O)O)c1O | –
inactive | 1.02 | inactive | CCCCOc1cc(O)c(C(=O)CC(C)C)c(O)c1C(=O)CC(C)C | –
inactive | 1.02 | inactive | CC(C)CC(=O)c1c(O)cc(OCCO)c(C(=O)CC(C)C)c1O | –
inactive | 1.19 | inactive | CCCCCCCCCCCCCCCCCC(=O)c1c(O)cc(O)c(C(=O)CCCCCCCCCCCCCCCCC)c1O | –
– | – | – | O=C(O)CCc1ccc(OCc2ccc(CC(CCc3ccccn3)c3nc(-c4ccccc4)cs3)cc2)cc1 (stereo unspecified) | EC50 [5]: 0.019 µM
– | – | – | O=C(O)[C@H]1[C@@H]2Oc3cc(Oc4ccc(C(F)(F)F)cc4Cl)ccc3[C@@H]21 | EC50 [6]: 0.0001 µM
inactive | 1 | inactive | O=C(O)CCCC(=O)c1c(O)cc(O)cc1O | –
– | – | – | Cc1cc(OCC2(C)COC2)cc(C)c1-c1cccc(COc2ccc(C3CC3C(=O)O)cc2)c1 (stereo unspecified) | Activity [7]: 119%
Active | 2.31 | – | CC(C)C(=O)c1c(O)cc(O)c(C(=O)C(C)C)c1O | EC50 [8]: 8 µM; Activity [9]: 88.7%; Activity (HIT-T15): Active
inactive | 1.46 | inactive | CCCCOc1cc(O)c(C(=O)CC(C)C)c(OCCCC)c1C(=O)CC(C)C | –
inactive | 1.11 | inactive | CC(C)CC(=O)c1c(O)c(Cc2c(O)c(C(=O)CC(C)C)c(O)c(C(=O)CC(C)C)c2O)c(O)c(C(=O)CC(C)C)c1O | –
inactive | 1.21 | inactive | CCCCCCCC(=O)c1c(O)cc(O)c(C(=O)CCCCCCC)c1O | –
– | – | – | Cc1cccc(C)c1-c1cccc(COc2ccc(Cn3oc(=O)[nH]c3=O)cc2)c1 | EC50 [5]: 0.26 µM
Active | 2.12 | – | CCCCc1c(O)c(C(=O)CC(C)C)c(O)c(C(=O)CC(C)C)c1O | EC50 [8]: 0.97 µM; Activity [9]: 84.5%
Active | 2.55 | – | CCCCC/C=C\C/C=C\CCCCCCCC(=O)O [LINOLEIC ACID] | EC50 [8]: 0.54 µM; EC50 [5]: 0.54 µM
Active | 1.89 | – | CC(C)CC(=O)c1c(O)cc(O)c(C(=O)CC(C)C)c1O | EC50 [8]: 6 µM; Activity [9]: 102%; Activity (HIT-T15): Active
– | – | – | CC#CC(CC(=O)O)c1ccc(OC2CCc3cc(-c4cccs4)ccc32)cc1 (stereo unspecified) | EC50 [5]: 0.01 µM
– | – | – | CCCCOc1ccc(C)cc1-c1ccc(COc2ccc3c(c2)CCC[C@H]3CC(=O)O)cc1 | EC50 [6]: < 0.1 µM
inactive | 1.21 | inactive | O=C(CCl)c1c(O)cc(O)c(C(=O)CCl)c1O | –
Active | 2.33 | – | CCCCCCCCCCCC(=O)c1c(O)cc(O)c(C(=O)CCCCCCCCCCC)c1O [DIDODECANOYLPHLOROGLUCINOL] | EC50 [8]: 0.07 µM; Activity [9]: 100%; Activity (HIT-T15): Active
– | – | – | O=C(O)CCCCCCCNc1ncc(-c2ccccc2)c(-c2ccccc2)n1 | Activity [1]: 104%
inactive | 1.01 | inactive | O=C(/C=C/C(=O)c1c(O)cc(O)cc1O)c1c(O)cc(O)cc1O | –
– | – | – | CCCCCCCCC1SC(=O)NC1=O (stereo unspecified) | EC50 [10]: 7.94 µM
inactive | 1.12 | inactive | CC(C)CC(=O)c1c(O)cc(O)cc1O | –
inactive | 1.35 | inactive | CCCCOc1cc(OCCCC)c(C(=O)CC(C)C)c(O)c1C(=O)CC(C)C | –
inactive | 1.02 | inactive | CCCCCCCCCCCCCCCC(=O)c1c(O)cc(O)c(C(=O)CCCCCCCCCCCCCCC)c1O | –
